A selection: hits, their analogues and other compounds. The true share with any hit is near 3.2%.
PRMT1 inh – PRMT1 methyltransferase inhibitors, primary screen, biochemical, fluorescence polarization; recombinant PRMT1, activity-based probe fluorescence polarization; inhibition, % at 2.79 µM; 1.3% of 370,000 active; AID 652257, 2013;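 active means inhibition above about 21% made by adding two undisclosed values, limit read from the data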
rCAG RNA binder – binders of r(CAG) RNA repeats, primary screen, biochemical, fluorescence; r(CAG) RNA repeat, TO-PRO-1 dye displacement fluorescence; inhibition, % at 3 µM; 1.3% of 370,000 active; AID 651821, 2012;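 active means inhibition above the plate cutoff, the mean of all test compounds on that plate plus 3 SD, cut at about 35% in these data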;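 further: 0% = DMSO alone and 100% = 100 µM mitoxantrone as full dye displacement; higher means more dye released from RNA so lower well fluorescence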
LEDGF integ inh – blockers of LEDGF/p75-dependent integrase strand transfer – biochemical, TR-FRET, high throughput, primary screen | HIV-1 integrase (with human LEDGF/p75) | TR-FRET IN-LEDGF/p75 DNA integration, Eu/Cy5 | inhibition, % at 3.7 µM | 0.64% of 370,000 active | AID 743269, 2014;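 active means inhibition above the screen-wide mean plus 3 SD, cut at about 13% in these data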;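 further: signal is the Cy5 over europium emission ratio at 671 and 618 nm; 0% = plate median of compound wells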
HTRA1 inhibitor – HTRA1 serine protease inhibitors, primary screen, biochemical, fluorescence polarization, HTS. recombinant HTRA1, FP-rhodamine activity-based probe. 0.5% of 340,000 active. Q92743. inhibition, % at 5.96 µM; in the data active means inhibition above about 36%;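 further: 0% = enzyme with DMSO and 100% = wells lacking enzyme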
Target sequence (Q92743 whole entry, looked up): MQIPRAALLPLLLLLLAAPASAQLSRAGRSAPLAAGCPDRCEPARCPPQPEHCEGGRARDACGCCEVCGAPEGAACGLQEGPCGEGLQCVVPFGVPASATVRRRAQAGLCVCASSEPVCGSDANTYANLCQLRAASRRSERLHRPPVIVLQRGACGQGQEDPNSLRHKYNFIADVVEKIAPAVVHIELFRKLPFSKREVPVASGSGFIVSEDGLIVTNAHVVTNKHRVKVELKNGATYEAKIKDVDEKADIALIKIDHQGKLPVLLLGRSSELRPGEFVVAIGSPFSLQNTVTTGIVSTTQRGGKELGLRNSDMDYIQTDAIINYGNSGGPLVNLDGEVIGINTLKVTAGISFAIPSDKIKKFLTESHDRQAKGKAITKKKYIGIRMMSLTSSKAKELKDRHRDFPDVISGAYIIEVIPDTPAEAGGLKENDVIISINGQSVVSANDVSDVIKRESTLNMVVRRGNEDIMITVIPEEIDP
DAGLB inhibitor – DAGLB lipase inhibitors, primary screen, biochemical, fluorescence, HTS; Diacylglycerol lipase-beta (Homo sapiens), Q8NCG7; HEK293T DAGLB membrane lysate, EnzChek fluorogenic substrate; inhibition, % at 5.17 µM; 0.059% of 340,000 active; in the data active means inhibition above about 34%;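 further: 0% = enzyme with vehicle and 100% = wells lacking enzyme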
ABHD4 inh – ABHD4 inhibitors, primary screen, biochemical, fluorescence polarization, mouse; (Lyso)-N-acylphosphatidylethanolamine lipase (Mus musculus), Q8VD66; purified mABHD4, FP-Rh probe fluorescence polarization; inhibition, % at 8.92 µM; 0.54% of 370,000 active; AID 720543, 2013;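 active means inhibition exceeding the mean over every tested compound plus 3 SD, cut at about 30% in these data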;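 further: 0% = plate median of compound wells and 100% = S159A mutant with DMSO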
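Test system: mABHD4 protein; Read-out basis: % inhibition; Incubation: 45 min + 60 min at 25 °C; Repeats: single replicate; Technique: fluorescence polarization with parallel and perpendicular emission, 525/598 nm; Compound: 8.92 µM, single dose; Benchmarks: full inhibition S159A mutant plus DMSO, zero as sample-well median.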
PRMT1 confirm – PRMT1 methyltransferase inhibitors, confirmation, biochemical, fluorescence polarization, triplicate. AID 687036, 2013. shares compounds with PRMT1 inh. recombinant His-PRMT1, activity-based probe fluorescence polarization. 42% of 3,300 active. inhibition, % at 2.79 µM;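 active means mean inhibition across replicates above the hit cutoff derived for the earlier primary screen, cut at about 22% in these data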
* = called active by the depositor; i = inactive; . = no result given.

SMILES	PRMT1 inh	rCAG RNA binder	LEDGF integ inh	HTRA1 inhibitor	DAGLB inhibitor	ABHD4 inh	PRMT1 confirm
Cc1cc(/C=C(/C#N)c2nc3ccccc3[nH]2)c(C)n1-c1cccc([N+](=O)[O-])c1	-2.5	17.0	-1.6	-16.3	3.6	0.5	.
COc1ccc(C(NC(=O)C(C)C)c2ccc3cccnc3c2O)cc1 (configuration not stated)	5.3	1.3	-7.3	34.4	12.6	11.0	.
O=C1/C(=C/c2ccccn2)SC(=S)N1Nc1ncc(C(F)(F)F)cc1Cl	34.1*	7.6	-0.1	-7.3	4.2	1.5	18.8
COCC(=O)Nc1ccc(C)c(Cl)c1	-3.3	0.1	0.0	2.1	-1.1	5.8	.
O=C(CN1CCN(CC(=O)Nc2ccc(Cl)cc2)CC1)Nc1ccc(F)cc1	-1.8	-1.8	1.3	3.1	-2.6	-2.4	.
S=C(c1ccc(Br)cc1)N1CCN(Cc2ccccc2)CC1	63.7*	-6.6	-2.6	-8.2	-15.7	1.1	76.5*
CC(C)C(NS(=O)(=O)c1cccs1)C(=O)NCc1ccccc1 (configuration not stated)	-1.2	4.2	0.9	-1.8	2.8	2.4	.
Cc1c(Cl)cccc1NC(=O)CSC(N)=O	31.0*	-1.3	4.4	6.6	-4.8	-2.2	96.2*
Cc1cccc(NCC(=O)N/N=C\c2ccccn2)c1	-0.6	-3.7	3.0	-2.9	0.5	0.5	.
Cc1sc2c3ccsc3ccc2[n+]1C	67.0*	-5.5	-0.8	-3.1	2.9	6.1	58.6*
C[C@H]1COc2cc(F)ccc2S(=O)(=O)N1C	1.6	1.2	-2.1	.	.	5.1	.
Cc1ccc2c(CC(=O)N(C)c3c(N)n(Cc4ccccc4)c(=O)[nH]c3=O)coc2c1	94.1*	0.9	-0.4	4.1	-0.5	-0.9	-2.0
Fc1ccc(CSc2ccc(-c3ccco3)nn2)cc1	54.0*	20.8	4.3	-5.7	-8.5	13.5	-1.3
COC(=O)c1cc(NC(=O)CN2C(=O)C(=O)N(C3CCCC3)C2=O)cc(C(=O)OC)c1	2.2	10.2	2.0	-5.4	-0.9	-0.2	.
CC(=O)Nc1ccc(SCC(=O)c2cc(C)n(CC(F)(F)F)c2C)cc1	0.1	-6.8	2.9	-3.2	1.7	-4.2	.
COc1ccc(C(=O)Nc2ccccc2)cc1NC(=O)c1cccs1	-4.5	3.9	3.1	-42.0	0.0	-7.8	.
NCC(O)COCCC12CC3CC(CC(C3)C1)C2 (configuration not stated)	-1.7	5.7	-0.5	3.1	-3.0	1.5	.
NS(=O)(=O)c1cccc(NC(=O)CSc2ncnc3ccccc23)c1	37.5*	8.0	1.2	-6.7	-1.8	-13.9	14.2
Cc1ccc(CNC(=O)CSc2c3c(nc4cc(Cl)ccc24)CCCC3)o1	59.8*	13.3	1.0	20.5	3.0	12.7	15.9
O=C(O)c1ccccc1C(=O)Nc1n[nH]c(=S)s1	31.1*	3.3	2.9	1.7	-2.7	7.4	9.6
CN(C)S(=O)(=O)c1cccc(NC(=S)Nc2cccc3cnccc23)c1	16.2	11.7	7.2	7.3	-1.3	20.1	.
C[C@H](O)[C@@H]1CN2CCc3c([nH]c4ccccc34)[C@@H]2C[C@@H]1N(C)C(=S)NCCc1ccccc1	48.9*	6.2	1.4	.	.	1.8	10.8
CCCCCCC12C(=Cc3cc4c(cc31)OCCO4)c1cc(OC)c(OC)cc1C(CC(=O)OC)N2C(=O)OC (configuration not stated)	0.1	7.0	1.0	.	.	-2.6	.
CC1(C)N=C(SCC(=O)Nc2ccc(Cl)cc2)C(c2ccc(Cl)cc2)=N1	28.4*	0.5	0.7	-37.5	-13.1	-27.9	10.7
CCC(CC)C1C(C#N)=C(N)Oc2cc(C)oc(=O)c21 (configuration not stated)	1.8	-0.6	-2.8	0.8	-1.8	-9.2	.
SMILES	PRMT1 inh	rCAG RNA binder	LEDGF integ inh	HTRA1 inhibitor	DAGLB inhibitor	ABHD4 inh	PRMT1 confirm
CCCCSc1nnc(CSc2ncccn2)n1C	-1.6	1.4	-1.0	8.8	-0.3	0.3	.
S=C(Nc1ccccc1Br)OCCN1CCCC12CCC(c1ccccc1)CC2 (configuration not stated)	34.6*	.	1.2	.	.	5.2	31.4*
O=[N+]([O-])c1ccc2nc(NCCCO)nc(-c3ccccc3)c2c1	17.5	2.7	1.0	2.4	3.0	7.1	.
Cc1ccc(-c2csc(Nc3ccc(S(N)(=O)=O)cc3)n2)o1	71.5*	19.9	3.0	-2.4	0.7	-5.4	39.7*
COc1ccccc1/C=N/NC(=O)CSc1cc(C)nc2ccccc12	33.2*	-2.8	-1.9	-9.6	-0.3	-0.7	1.2
CCOc1ccc(N2C(=O)CC(NC3CCCCNC3=O)C2=O)cc1 (configuration not stated)	44.4*	-1.7	-6.4	-1.0	-0.1	-9.1	-0.3
Cc1ccc(Nc2nc(-c3ccc(S(=O)(=O)N4CCOCC4)cc3)cs2)cc1	26.2*	14.9	-3.5	-1.7	0.5	5.6	-0.8
O=C1C(=O)N(CCN2CCOCC2)C(c2ccncc2)/C1=C(/O)c1ccc2c(c1)OCO2 (configuration not stated)	0.1	1.7	1.5	-1.9	1.2	0.0	.
NC(=O)C1CCN(C2CC(=O)NC2=O)CC1 (configuration not stated)	64.3*	0.2	2.6	2.3	-0.2	-7.8	-2.1
C[n+]1cccc(/C=N/Nc2nc(Cl)c(C#N)c(Cl)c2Cl)c1	48.7*	3.5	-3.6	.	.	5.2	-0.2
CN1CCN(c2nc3ccccc3nc2NS(=O)(=O)c2ccc(Br)cc2)CC1	4.0	22.1	-1.0	1.0	3.6	2.8	.
O=C(O)Cc1sc(Nc2ccc(F)cc2)nc1-c1cccs1	31.4*	24.9	4.7	-15.2	7.6	-71.2	2.5
On1ccccc1=S	87.8*	3.4	i	-1.5	4.0	4.0	87.5*
CCn1ncc(NC(=S)Nc2ccc3c(c2)OCO3)c1C(N)=O	1.6	-0.3	0.8	-4.4	-2.2	9.2	.
Cc1[nH]c2ccc(-c3n[nH]c(=S)n3-c3ccc(Br)cc3)cc2c1C	26.3*	20.4	4.6	-7.2	3.7	-2.6	9.7
CCOc1ccc(/C(O)=C2/C(=O)C(=O)N(c3cc(C)on3)C2c2ccc(C(=O)OC)cc2)cc1 (configuration not stated)	0.1	3.4	2.7	4.8	4.7	-2.6	.
CSc1nc2c(c(=O)[nH]c(=O)n2C)n1Cc1ccc(Cl)cc1	66.2*	1.0	8.8	0.4	4.1	3.4	6.8
Cc1nn(-c2ccccc2)nc1C(=O)OCC(=O)N1CCC(C)CC1	2.4	1.8	-1.5	-3.4	-5.0	3.1	.
CCCS(=O)(=O)c1nc(S(=O)(=O)c2ccc(C)cc2)c(NCCCN2CCOCC2)s1	2.5	-2.5	0.1	-3.2	-0.1	-1.0	.
